Where two headings read alike, the source gives them in different places.
Tests used:
[1] = tested on: human HT-29 colon tumor cell line; assay: HT-29 tumor cell growth inhibition; assay type: cell-based
In short: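 Human HT-29 colon tumour cells. Two-stage screen: test compounds first tested at one concentration in triplicate for % growth inhibition.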

[2] = target: PDE3B (Homo sapiens, UniProt Q13370); assay type: biochemical
[3] = PDE3 inhibition IC50, cGMP, substrate cGMP
[4] = read-out: % PDE3 inhibition at 50 μM, cAMP, substrate cAMP, 50 μM
[5] = read-out: % PDE3 inhibition at 50 μM, cGMP, substrate cGMP, 50 μM
[6] = Homo sapiens, HT-29, read-out: HT-29 growth inhibition: IC50
[7] = PDE3 inhibition IC50, cAMP, substrate cAMP

Sequence of PDE3B (Q13370 whole entry): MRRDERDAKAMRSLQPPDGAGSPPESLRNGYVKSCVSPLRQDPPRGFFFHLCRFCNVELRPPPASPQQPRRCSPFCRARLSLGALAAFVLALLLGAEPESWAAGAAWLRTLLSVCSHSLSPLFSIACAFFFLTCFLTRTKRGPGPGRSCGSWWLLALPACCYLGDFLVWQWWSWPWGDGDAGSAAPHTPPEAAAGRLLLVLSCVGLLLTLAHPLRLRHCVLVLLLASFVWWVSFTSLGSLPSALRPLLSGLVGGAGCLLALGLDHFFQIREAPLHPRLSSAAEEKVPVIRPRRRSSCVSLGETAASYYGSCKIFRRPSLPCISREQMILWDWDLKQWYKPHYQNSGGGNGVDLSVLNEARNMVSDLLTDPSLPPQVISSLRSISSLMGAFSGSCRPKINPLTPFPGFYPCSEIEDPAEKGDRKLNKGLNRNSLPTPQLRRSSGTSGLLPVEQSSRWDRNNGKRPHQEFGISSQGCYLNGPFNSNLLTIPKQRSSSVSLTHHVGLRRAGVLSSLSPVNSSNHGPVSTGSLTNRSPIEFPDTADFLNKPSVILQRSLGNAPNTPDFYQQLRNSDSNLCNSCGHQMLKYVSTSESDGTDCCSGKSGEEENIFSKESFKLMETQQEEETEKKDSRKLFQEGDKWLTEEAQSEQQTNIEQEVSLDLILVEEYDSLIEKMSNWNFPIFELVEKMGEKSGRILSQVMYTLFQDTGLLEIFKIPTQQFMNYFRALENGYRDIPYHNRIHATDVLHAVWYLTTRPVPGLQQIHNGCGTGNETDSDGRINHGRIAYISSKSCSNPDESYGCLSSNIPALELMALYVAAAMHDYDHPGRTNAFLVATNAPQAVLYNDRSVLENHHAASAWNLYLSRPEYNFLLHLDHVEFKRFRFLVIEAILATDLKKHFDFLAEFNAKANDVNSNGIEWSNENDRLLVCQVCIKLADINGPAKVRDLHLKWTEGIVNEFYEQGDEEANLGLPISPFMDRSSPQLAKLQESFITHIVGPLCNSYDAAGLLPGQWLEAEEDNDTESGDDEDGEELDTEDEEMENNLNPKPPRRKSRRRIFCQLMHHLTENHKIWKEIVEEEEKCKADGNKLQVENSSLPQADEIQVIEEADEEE

Molecule | HT-29 growth inhibition: % Growth inhibition at 50 μM ([1]; HT-29 colorectal cancer cell line, 50 μM, triplicate) [%] | IC50 ([1]; read-out: HT-29 growth inhibition: IC50, HT-29 colorectal cancer cell line, 10 concentrations) [µM] | % PDE3 inhibition at 50 μM, cAMP ([2]; substrate cAMP, 50 μM) [%] | % PDE3 inhibition at 50 μM, cGMP ([2]; substrate cGMP, 50 μM) [%] | IC50 [2, 3] [µM] | inhibition at 50 µM [2, 4] [%] | inhibition at 50 µM [2, 5] [%] | IC50 [1, 6] [µM] | IC50 [2, 7] [µM] | PDE3 inhibition with cAMP as substrate (in words) ([2]; substrate cAMP) | induction of apoptosis to the HT-29 cell line (in words) ([1]; HT-29 cell line, positive control)
6-(2-Bromophenyl)-4-(2-ethoxyphenyl)-2-oxo-1,2-dihydropyridine-3-carbonitrile [Compound 4] | 68 | 15.5 | 70 | 72 |  |  |  |  |  |  | 
COc1ccccc1-c1cc(-c2cccc(Br)c2)nc(N)c1C#N [Compound 1, 2-Amino-6-(3-bromophenyl)-4-(2-methoxyphenyl)nicotinonitrile] |  |  |  |  | 4 | ≤ 50 | 105 |  |  |  | 
CCOc1ccccc1-c1cc(-c2cccc(Br)c2)nc(N)c1C#N [Compound 2, 2-Amino-6-(3-bromophenyl)-4-(2-ethoxyphenyl)nicotinonitrile] |  |  |  |  |  |  | ≤ 50 | 43 |  |  | 
COc1ccccc1-c1cc(-c2ccc(-c3ccc(Br)cc3)cc2)nc(N)c1C#N [Compound 3, 2-Amino-6-(4′-bromobiphenyl-4-yl)-4-(2-methoxyphenyl)nicotinonitrile] |  |  |  |  | 13.4 | 55 | 85 | 32 | 35.6 |  | 
N#Cc1c(-c2ccccc2Cl)cc(-c2ccccc2Br)[nH]c1=O [Compound 5, 6-(2-Bromophenyl)-4-(2-chlorophenyl)-2-oxo-1,2-dihydropyridine-3-carbonitrile] |  |  |  |  | 10.5 | 77 | 75 | 10.4 | 6.2 |  | 
CCOc1ccccc1-c1cc(-c2cccc(Br)c2)nc2ncnc(N)c12 [Compound 6, 7-(3-Bromophenyl)-5-(2-ethoxyphenyl)pyrido[2,3-d]pyrimidin-4-amine] |  |  |  |  | 10.9 | 48 | 85 | 18.3 |  | did not inhibit PDE3 | 
COc1ccccc1-c1cc(-c2cccc(Br)c2)nc2nc[nH]c(=O)c12 [Compound 7, 7-(3-Bromophenyl)-5-(2-methoxyphenyl)pyrido[2,3-d]pyrimidin-4(3H)-one] |  |  |  |  | 10.8 | 62 | 78.6 | 1.34 | 24.2 |  | 
Cc1[nH]c(=O)c(C#N)cc1-c1ccncc1 [Milrinone, reference compound] |  |  |  |  |  | 77 | 95 | > 50 |  |  | inactivity

Source: PMC5006629 (Chemical & pharmaceutical bulletin, 2013)
